According to ChEMBL document CHEMBL3085625, “Synthesis, biological evaluation and molecular modeling studies of some novel thiazolidinediones with triazole ring” (Eur J Med Chem, 2013):
Values after ≈ are worked out from the molar mass of the structure shown.

Tests used:
[1] = test system: HepG2; assay: Cytotoxicity against human HepG2 cells after 24 hrs by MTT assay; assay type: functional, cell-based; details: HepG2, 24 h
In short: (§1)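 MTT read-out: viable-cell mitochondrial dehydrogenase reduces tetrazolium to formazan, which is dissolved in DMSO and read at 570 nm. IC50 reported in μg/ml. Doxorubicin serves as positive control.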

[2] = Inhibition of alpha-glucosidase (unknown origin) using p-nitrophenyl-alpha-D-glucopyranoside as substrate assessed as p-nitrophenol formation incubated for 5 mins prior to substrate addition measured after 5 mins by spectrophotometry
In short: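 Test samples (5 mg/mL DMSO stock) in 100 mM phosphate buffer pH 6.8 preincubated 5 min with yeast α-glucosidase (0.76 U/mL) or crude rat intestinal enzyme (supernatant of sonicated acetone powder in saline, centrifuged). Then 5 mM p-nitrophenyl-α-D-glucopyranoside added; p-nitrophenol read at 405 nm after 5 min. Sample blanks without substrate; DMSO controls. Inhibition = (1−B/A)×100. Triplicate; IC50 by regression of mean inhibition.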

[3] = test system: MCF7; assay: Cytotoxicity against human MCF7 cells after 24 hrs by MTT assay; assay type: functional, cell-based; details: MCF7, 24 h; in short: as §1
[4] = Cytotoxicity against human IMR32 cells after 24 hrs by MTT assay; assay type: functional, cell-based; details: IMR-32, 24 h; in short: as §1

SMILES	IC50 [2]	IC50 [1]	IC50 [3]	IC50 [4]
COc1ccc(C)cc1-n1cc(CN2C(=O)S/C(=C\c3ccc4c(c3)OCO4)C2=O)nn1	> 100 µg/mL	45 µg/mL (≈ 99.9 µM)	34 µg/mL (≈ 75.5 µM)	52.6 µg/mL (≈ 117 µM)
O=C1S/C(=C\c2ccc3c(c2)OCO3)C(=O)N1Cc1cn(CCc2ccccc2)nn1	0.3 µg/mL (≈ 0.69 µM)	31 µg/mL (≈ 71.4 µM)	30 µg/mL (≈ 69 µM)	52.6 µg/mL (≈ 121 µM)
CCCCCCn1cc(CN2C(=O)S/C(=C\c3ccc4c(c3)OCO4)C2=O)nn1	> 100 µg/mL	67 µg/mL (≈ 162 µM)	43 µg/mL (≈ 104 µM)	77.6 µg/mL (≈ 187 µM)
O=C1S/C(=C\c2ccc3c(c2)OCO3)C(=O)N1Cc1cn(-c2ccccc2[N+](=O)[O-])nn1	0.1 µg/mL (≈ 0.222 µM)	> 100 µg/mL	> 100 µg/mL	> 100 µg/mL
C[C@H]1O[C@H](O[C@H]2[C@H](O)[C@@H](O)[C@@H](O[C@H]3[C@H](O)[C@@H](O)C(O)O[C@@H]3CO)O[C@@H]2CO)[C@H](O)[C@@H](O)[C@@H]1N[C@H]1C=C(CO)[C@@H](O)[C@H](O)[C@H]1O (some centres not stated) [ACARBOSE]	12.5 µg/mL (≈ 19.4 µM)			
COc1cccc2c1C(=O)c1c(O)c3c(c(O)c1C2=O)C[C@@](O)(C(=O)CO)C[C@@H]3O[C@H]1C[C@H](N)[C@H](O)[C@H](C)O1 [DOXORUBICIN]		0.6 µg/mL (≈ 1.1 µM)		0.8 µg/mL (≈ 1.47 µM)

The next lines start with results.

IC50 [2]	SMILES	IC50 [1]	IC50 [3]	IC50 [4]
> 100 µg/mL	O=C1S/C(=C\c2ccc3c(c2)OCO3)C(=O)N1Cc1cn(-c2ccc(Cl)c(F)c2)nn1	> 100 µg/mL	> 100 µg/mL	> 100 µg/mL
> 100 µg/mL	O=C1S/C(=C\c2ccc3c(c2)OCO3)C(=O)N1Cc1cn(-c2ccc(F)cc2)nn1	> 100 µg/mL	96.2 µg/mL (≈ 227 µM)	> 100 µg/mL
33.6 µg/mL (≈ 76.2 µM)	O=C1S/C(=C\c2ccc3c(c2)OCO3)C(=O)N1Cc1cn(-c2ccc(Cl)cc2)nn1	> 100 µg/mL	> 100 µg/mL	> 100 µg/mL
40 µg/mL (≈ 90.7 µM)	O=C1S/C(=C\c2ccc3c(c2)OCO3)C(=O)N1Cc1cn(-c2ccccc2Cl)nn1	> 100 µg/mL	87 µg/mL (≈ 197 µM)	> 100 µg/mL
0.3 µg/mL (≈ 0.669 µM)	CC(C)c1ccc(-n2cc(CN3C(=O)S/C(=C\c4ccc5c(c4)OCO5)C3=O)nn2)cc1	66 µg/mL (≈ 147 µM)	78 µg/mL (≈ 174 µM)	97.5 µg/mL (≈ 217 µM)
75.5 µg/mL (≈ 180 µM)	Cc1ccc(-n2cc(CN3C(=O)S/C(=C\c4ccc5c(c4)OCO5)C3=O)nn2)cc1	> 100 µg/mL	> 100 µg/mL	> 100 µg/mL
> 100 µg/mL	O=C1S/C(=C\c2ccc3c(c2)OCO3)C(=O)N1Cc1cn(-c2ccc(F)c(F)c2)nn1	> 100 µg/mL	> 100 µg/mL	> 100 µg/mL
